The subject of this data set is MS2 coat protein. The experiment in a line: apparent Kd, MS2 coat protein; higher = weaker binding; RNA-MaP array; FMN 200 µM where present. The procedure, abridged: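 The apparent Kd is the median of filtered binding-curve fits, one per cluster, to green signal normalised to red-channel RNA signal and control-cluster median Fmax. The clusters were on Illumina sequencing chips, and stalled E. coli RNA polymerase had transcribed the designs on them. Titration used SNAP-549-labelled MS2 coat protein from 0.7 or 1.5 nM, doubling to 3 µM, without and then with constant ligand, in 100 mM Tris-HCl pH 7.5, 80 mM KCl, 4 mM MgCl2, BSA, DTT, yeast tRNA and Tween-20.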

The mark [1] stands for this setting: designed as: OFF switch for flavin mononucleotide, no ligand.
The mark [2] stands for this setting: ligand present: flavin mononucleotide, designed as: OFF switch for flavin mononucleotide.
Where [3] appears, read: designed as: ON switch for flavin mononucleotide, no ligand.
Where [4] appears, read: ligand present: flavin mononucleotide, designed as: ON switch for flavin mononucleotide.

As for “AACAGCUCGUCAGGAUAUAUUUUCCUUUUAUGUAUUUAUGUACAUGAGGAUCACCCAUGUUGAUAGUAGAAGGGACGAGCUGAA”, the “apparent Kd” value worked out at 13.8 nM under setting [1] and 34.4 nM under setting [2].

As to “AUACUCAAUGAAGGAUAUCUCAGCAUAAACCUGAGAGAAGGUCAUUGUUACAUGAGGAUCACCCAUGUUGUAGUUAAUGGGUAA”, the “apparent Kd” value is, setting by setting: under setting [1], 504 nM; under setting [2], 573 nM.

Regarding “CCCUUUAGAGGAUAUACAUGAGGAUCACCCAUGUCUUGGGUCCGGCCUGAUCUGGUACGUAGAAGGCUGUUGGU”, the “apparent Kd” value is, setting by setting: under setting [1], 187 nM; under setting [2], 158 nM.

Take “CGGGUCUGAGGAUAUCCAUCUUCAUACAUGAGGAUCACCCAUGUUUACCUUUGGGUUCCUGGAGAAGGCAGUUUUC”: the “apparent Kd” value was found to be 74.9 nM under setting [1] and 78.4 nM under setting [2].

On to “GAGCCUCCGUAGAAGGCCGCGGAAUCCGAACGCGGAGGAUAUACAUGAGGAUCACCCAUGUGAAAGUGGAACGAUAAAACGCUU”, for which the “apparent Kd” value reads like this: under setting [1], 14.7 nM; under setting [2], 47.2 nM.

For the sequence “UCAGGAGUCACAGGAUAUCCGGCAUAGCAUACAGGAGAAGGGUGAUCACGAGCACAUGAGGAUCACCCAUGUGACAUUUGUGGA”, the “apparent Kd” value runs as follows: under setting [3], 96.3 nM; under setting [4], 83.3 nM.

As to “UAAUCUCAGAUAGGAUAUAUAGGAUAACUUAAGACCUAACAUGAGGAUCACCCAUGUGAUUAUUCGUAGAAGGAUCAAUGACCC”, the “apparent Kd” value is, setting by setting: under setting [3], 189 nM; under setting [4], 200 nM.

Take “GGAUAGGACAGAGGAUAUACGGAUAGGAUCUACUAUCUUCCUUAAAUAACAUGAGGAUCACCCAUGUAGAAGGCUGUCCUAUCG”: the “apparent Kd” value runs as follows: under setting [1], 18.6 nM; under setting [2], 67.9 nM.

As to “GAUACACAUGAGGAUCACCCAUGUCGUAUGACAUGAGGAUAUGUACAGACUUCGGUCUGUACAGAAGGCAUGUGUC”, the “apparent Kd” value reads like this: under setting [3], 115 nM; under setting [4], 199 nM.

On to “AAAAAGUGAGGAUAUACAUGAGGAUCACCCAUGUGAAAUCGGAAAAAAAAGGAAAAAAGUAGAAGGCACAAAAA”, for which the “apparent Kd” value under setting [1] is 24.2 nM and the “apparent Kd” value under setting [2] was 24.3 nM.

Take “AGAUAUGAUGCAGGAUAUCUAUCUUGAAUGAGGAGAGAAGGGCAAACAGAGACAUAAGCCUUAUUACAUGAGGAUCACCCAUGU”: the “apparent Kd” value reads like this: under setting [1], 10.1 nM; under setting [2], 8.83 nM.

On to “ACUAGAUGAGGAUAUGCAUGUUUUCGUGUUCUUCUAGAUUAACAUGAGGAUCACCCAUGUAGAAGGCGUCAUUU”, for which the “apparent Kd” value is, setting by setting: under setting [1], 81 nM; under setting [2], 118 nM.

In the case of “GCUGCGCGAGGAUAUGCGGUUUGCGCUGUGGCCCGUGGCGUACAUGAGGAUCACCCAUGUAGAAGGCGUGUGGG”, the “apparent Kd” value under setting [1] stood at 22.9 nM and the “apparent Kd” value under setting [2] is 23.3 nM.

As for “GUAGCUCCUGACAUGAGGAUCACCCAUGUUCACUUAUUAAAUCAGGAUAUCCUCUCGAAACGAGAGGAGAAGGGAUAAGCUACU”, the “apparent Kd” value reads like this: under setting [3], 7.84 nM; under setting [4], 7.36 nM.

On to “CCUAUGUGAGGAUAUGGUGUUGGCCACAAGGAAAAGCUCCUCCAGAAGGCACAUGAGGAUCACCCAUGUCGUGG”, for which the “apparent Kd” value runs as follows: under setting [1], 21.5 nM; under setting [2], 115 nM.

Regarding “CUUAUGUAAGGAUAUCAGUAGUAAAAAAAUAAAAUUACUACUGAGAAGGUACAUGAGGAUCACCCAUGUCUUUC”, the “apparent Kd” value runs as follows: under setting [1], 113 nM; under setting [2], 50.5 nM.

With “GGAAACUACGAGAAGGACAUGUGGUCCUUCAGUUACAUGAGGAUCACCCAUGUAGGAUAUCGUAGUUUCAGGAUCGUGAGAUCC”, the “apparent Kd” value came out at 33 nM under setting [1] and 12.8 nM under setting [2].

Turning to “AUAUGAAAGAUAGGAUAUACUGAGGUUGAAUGGGUAGAAGGAUCGAUAGGGAAGAAUACAUGAGGAUCACCCAUGUUGUGGAUU”, the “apparent Kd” value is, setting by setting: under setting [3], 81.7 nM; under setting [4], 51.9 nM.

As to “CGAAGAGGAAGUGAAAGGCGGGACAGAAGGGCACCGGGUCAGCGUCACAUGAGGAUCACCCAUGUGCAGGAUAUGUCGACCCAC”, the “apparent Kd” value under setting [1] is 6.54 nM and the “apparent Kd” value under setting [2] came to 30.4 nM.

As for “UUAAAUCAUGUAGGAUAUGCAUGGCGAAGCUACGCAGAAGGACAUGAGGAUCACCCAUGUUAUAGCGUCCGAUAAAGGAUGCAA”, the “apparent Kd” value was 85.1 nM under setting [1] and 225 nM under setting [2].

Turning to “AAGAGUACAGGAUAUACAUGAGGAUCACCCAUGUGAAAAUUAAGUGGCGUACCACAAAGUAGAAGGGUACUGGA”, the “apparent Kd” value is, setting by setting: under setting [1], 22.4 nM; under setting [2], 50.8 nM.

Regarding “AAUCCACAUGAGGAUCACCCAUGUCAGGAUAUCGUGUCGCGGGUUUCGGUCCGUGAUGCGAGAAGGGACGGCUG”, the “apparent Kd” value reads like this: under setting [1], 31.9 nM; under setting [2], 53.1 nM.

“UCCUUGUCCUGAGGAUAUCCGCGGUUCCCAAAAGGAGAAGGCAGGACAUGAGGAUCACCCAUGUACCCAGAAAACGUACAGAGU”: the “apparent Kd” value under setting [1] was found to be 44.7 nM and the “apparent Kd” value under setting [2] came to 162 nM.

As for “AUAAUUUUAUAUUUCUUUUUAUUCAGAAGGCAUAACAUGAGGAUCACCCAUGUAAAUUAAUGUUAUGAGGAUAUGAUUUGGUUA”, the “apparent Kd” value under setting [1] was found to be 24.2 nM and the “apparent Kd” value under setting [2] stood at 105 nM.

For “CAGGUAGACUGAGGAUAUACAUGACUUAGUCUAUCUAGGUCUAAAAUCACAUGAGGAUCACCCAUGUAGAAGGCAGUCUGCCUG”, the “apparent Kd” value was 17.6 nM under setting [1] and 24.2 nM under setting [2].

As to “UAUGUGUCAGGAUAUUAGUAGUAAAUGAAUAAAAUUAUUACUGAGAAGGGACAUGAGGAUCACCCAUGUGCCUU”, the “apparent Kd” value is, setting by setting: under setting [1], 15.9 nM; under setting [2], 20.3 nM.

On to “AGGUAGCAAGGAUAUACAACUUUGGGCACUGCCUCUUGGAGACAUGAGGAUCACCCAUGUAGAAGGUGCAGGCC”, for which the “apparent Kd” value is, setting by setting: under setting [1], 13.2 nM; under setting [2], 33.9 nM.

For the sequence “UGUGCGUUGAUCUUCGAUCGGAGUACAUGAGGAUCACCCAUGUAGGAUAUUCAAAGACGCAGAUAGAAGAAGGACAUCGGAUUA”, the “apparent Kd” value is, setting by setting: under setting [1], 13.2 nM; under setting [2], 11.1 nM.

For the sequence “GUGCAUUCGUAGAAGGGUGACAUGAGGAUCACCCAUGUGCGCUGGGCUCAGGAUGCCUCAGCGCCACAGGAUAUACGAAGCACC”, the “apparent Kd” value reads like this: under setting [3], 97.6 nM; under setting [4], 35.1 nM.

“GGGCCGGUGGAGAAGGAGCUCACGUAACGUAGGCUAGGAUAUCCACAUGAGGAUCACCCAUGUGGGAAUAUCUGAUUUUCACAG”: the “apparent Kd” value was 4.01 nM under setting [1] and 4.88 nM under setting [2].

As to “AGUAAGCUUGAGAAGGUGAAGUGGAAACAUGAGGAUCACCCAUGUAUUAGGAAGCCUGGUUUUGUCAAGGAUAUCGGGUUUACA”, the “apparent Kd” value runs as follows: under setting [3], 12.2 nM; under setting [4], 12.6 nM.

Turning to “AUAGGCCUAGGAUAUACAUGAGGAUCACCCAUGUUAAUAAUUCGAUCAUGAUAAACGUGUAGAAGGAGGAAUAA”, the “apparent Kd” value under setting [1] was found to be 32.9 nM and the “apparent Kd” value under setting [2] was 36.9 nM.

For “UGUGGGUCCGUUAGGAUAUUUACAGGCAUGCCUGUAAAGAAGGAACAUGAGGAUCACCCAUGUUUGACAAAUUU”, the “apparent Kd” value under setting [1] is 16.9 nM and the “apparent Kd” value under setting [2] came to 39.8 nM.

As to “UAGGGAGGAGGGAGGGAGACAUGAGGAUCACCCAUGUAAAGUCAGGAUAUUCUCAUAUUAUAUUAGGAGAAGGGAUACAUAUCU”, the “apparent Kd” value reads like this: under setting [1], 47.5 nM; under setting [2], 13.8 nM.

“AUCAGCUCGUCAGGAUAUACGUCACUGCGGCAGCAGUGUGGUAAGAUCACAUGAGGAUCACCCAUGUAGAAGGGACGAGCUGAU”: the “apparent Kd” value was 13.1 nM under setting [1] and 260 nM under setting [2].

Consider “AAUUAACACCAGAAGGACAUGAGGAUCACCCAUGUAGGAUAUGGGAGUGGGUCCGUUGGAGUUGGCCCGUCUCUGCGGGCUCGA”, for which the “apparent Kd” value turned out to be 79.1 nM under setting [3] and 8.95 nM under setting [4].

Take “GGGUACAUCGGAGGAUAUCAUGUAAAUACAUGAGGAUCACCCAUGUCGAUGGAGACAUCGGAGAGUGAGAAGGCCGAUGUACCG”: the “apparent Kd” value is, setting by setting: under setting [3], 257 nM; under setting [4], 13.3 nM.

With “UUUUUCUGCUGAGGAUAUUGCUCGUGCGUACAUGAGGAUCACCCAUGUGUCUUGAUCCUCUUCUGCAAGAAGGCAGCUCUCUCU”, the “apparent Kd” value stood at 403 nM under setting [1] and 155 nM under setting [2].

“CCUUCACAUGAGGAUCACCCAUGUCAGGAUAUCUCAGUGCAUCCACACGGACGCAUCAAGAGAAGGGACAAAAC”: the “apparent Kd” value was 46.4 nM under setting [1] and 53.6 nM under setting [2].

“CGCUGCCACGCAGGAUAUGCAUUGGAUUACAAUGCAGAAGGGCGAUUACAUGAGGAUCACCCAUGUGUCGGCAGUGAAGAAGAG”: the “apparent Kd” value worked out at 657 nM under setting [3] and 44.9 nM under setting [4].

Turning to “CUUUCGUGAGGAUAUCAGUAGUAAAAUAAUAAAAUUACUACUGAGAAGGCACAUGAGGAUCACCCAUGUUCCUC”, the “apparent Kd” value is 24.4 nM under setting [1] and 134 nM under setting [2].

As for “UCAGGCUUCGAGAAGGACAUGAGGAUCACCCAUGUUAAUAUGUAGCAGCCGUGAGGCUGCAUCAUGUAGGAUAUCGGAGUCUGC”, the “apparent Kd” value was 7.02 nM under setting [1] and 18.7 nM under setting [2].

Take “AGGCGGAAAGUCAGGAUAUCUUGACCAAAGGGUUGAGAGAAGGGACAUGAGGAUCACCCAUGUGGCGACCGCCA”: the “apparent Kd” value was found to be 37.5 nM under setting [1] and 67.9 nM under setting [2].

As for “UUUAAACAUGAGGAUCACCCAUGUCGUUCAAAUCAAGGAUAUCAAGCGUAUGCGCACGCUUGAGAAGGUGAAGCUC”, the “apparent Kd” value under setting [3] was 47.2 nM and the “apparent Kd” value under setting [4] is 135 nM.

For the sequence “CGGCACCGAGGAUAUACAUGAGGAUCACCCAUGUUUGUUGGGCCCUUAAGAUCUACGUGUAGAAGGUGGGUCGA”, the “apparent Kd” value is, setting by setting: under setting [1], 131 nM; under setting [2], 167 nM.

For “AAAUUAAGGAGAGGAUAUUGACAUGAGGAUCACCCAUGUAUUUGGGAGUGUUUACUGAAUUCUUACGAGAAGGCUUACGAAAUU”, the “apparent Kd” value was determined as 308 nM under setting [1] and 234 nM under setting [2].

“AGAACAUGAGGAUCACCCAUGUAAAGAUCGGUUAAUAAGGGUGAGGAUAUGCUUAAAAUAAGGUAGCAGAAGGUACUUGGUACA”: the “apparent Kd” value is 247 nM under setting [3] and 345 nM under setting [4].

Take “GUCAGCUCGUGAGGAUAUACGUCACUGCUUCGGCAGUGAAAUUUCCUCACAUGAGGAUCACCCAUGUAGAAGGCACGAGCUGAU”: the “apparent Kd” value reads like this: under setting [1], 11.5 nM; under setting [2], 208 nM.

Source of the values: the EternaBench riboswitch data.
